The text below walks through data of ChEMBL document CHEMBL1148450, “Novel amino acid derived natural products from the ascidian Atriolum robustum: identification and pharmacological characterization of a unique adenosine derivative” (J Med Chem, 2004).

Some results are limits rather than exact numbers.

Assay [1] concerns the target T1, Adenosine receptor A1 (Rattus norvegicus, UniProt P25099).
T1 sequence (P25099 whole entry): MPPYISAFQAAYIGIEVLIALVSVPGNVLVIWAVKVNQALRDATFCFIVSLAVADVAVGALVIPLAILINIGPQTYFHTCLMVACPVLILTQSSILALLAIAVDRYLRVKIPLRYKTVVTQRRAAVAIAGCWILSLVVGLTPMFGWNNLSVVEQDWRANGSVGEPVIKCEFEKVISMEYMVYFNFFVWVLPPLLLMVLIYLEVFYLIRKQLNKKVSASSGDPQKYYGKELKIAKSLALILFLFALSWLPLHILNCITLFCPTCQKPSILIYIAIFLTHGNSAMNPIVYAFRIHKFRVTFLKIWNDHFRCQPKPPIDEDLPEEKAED
Briefly: Displacement of [3H]DPCPX from adenosine A1 receptor of rat cortical membranes without GTP. It is filed as cell membranes, Membrane. In a few lines:
(§1)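 Cortical A1 assay as for [3H]CCPA (50 mM Tris-HCl pH 7.4, 23 °C, 90 min, ~70 µg/mL protein) but with [3H]DPCPX as radioligand and 10 µM unlabeled DPCPX for nonspecific binding. Curves were run without and with 100 µM GTP and fitted by nonlinear regression to apparent IC50s. GTP shift = IC50(+GTP)/IC50(−GTP). Two experiments, each in duplicate.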

In assay [2] the target is T1, Adenosine receptor A1. The assay is described as follows: Displacement of [3H]DPCPX from adenosine A1 receptor of rat cortical membranes with GTP. The assay is classed as cell membranes, Membrane. In a few lines:
as §1

Assay [3] concerns the target T2, Adenosine receptor A1 (Rattus norvegicus) (UniProt P25099).
T2 sequence (whole entry): T1 sequence (P25099 whole entry)
The assay is described as follows: Binding affinity against adenosine A1 receptor in the presence of GTP relative to the absence of GTP.

Assay [4] addresses T3, Adenosine receptor A2b (Homo sapiens, UniProt P29275).
T3 sequence (P29275 whole entry): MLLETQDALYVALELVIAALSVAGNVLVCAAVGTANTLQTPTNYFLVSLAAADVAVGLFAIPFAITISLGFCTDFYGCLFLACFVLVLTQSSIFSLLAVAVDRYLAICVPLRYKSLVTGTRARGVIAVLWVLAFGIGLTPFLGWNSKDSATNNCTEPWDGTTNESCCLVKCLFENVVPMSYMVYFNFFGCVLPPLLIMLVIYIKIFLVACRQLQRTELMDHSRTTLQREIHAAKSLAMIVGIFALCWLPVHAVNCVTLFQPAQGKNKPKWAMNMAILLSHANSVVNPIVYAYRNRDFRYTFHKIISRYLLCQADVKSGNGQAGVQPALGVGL
The assay is described as follows: Displacement of [3H]PSB-298 from human adenosine A2B receptor expressed in HEK293 cells at 10 uM; Less than 10% inhibition. It is filed as cell-based.

The target of assay [5] is T4, Adenosine receptor A3 (Homo sapiens) (UniProt P0DMS8).
T4 sequence (whole entry): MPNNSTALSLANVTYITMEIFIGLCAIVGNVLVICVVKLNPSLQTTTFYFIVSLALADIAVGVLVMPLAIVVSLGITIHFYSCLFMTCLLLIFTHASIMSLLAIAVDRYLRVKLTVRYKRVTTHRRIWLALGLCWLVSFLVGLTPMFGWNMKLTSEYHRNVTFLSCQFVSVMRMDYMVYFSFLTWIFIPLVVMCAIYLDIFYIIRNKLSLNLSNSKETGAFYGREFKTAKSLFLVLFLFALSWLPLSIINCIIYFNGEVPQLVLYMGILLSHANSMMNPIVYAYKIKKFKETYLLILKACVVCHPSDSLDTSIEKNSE
The assay is described as follows: Percent efficacy for inhibition of human adenosine A3 receptor activity relative to NECA. The assay is classed as functional.

Assay [6] concerns the target T5, Adenosine receptor A2a (Rattus norvegicus, UniProt P30543). Briefly: Displacement of [3H]NECA from Adenosine A2A receptor of rat striatal membranes. It is filed as cell membranes, Membrane.
Assay [7] has as its target T1, Adenosine receptor A1. The assay is described as follows: Displacement of [3H]DPCPX from adenosine A1 receptor of rat cortical membranes. It is filed as cell membranes, Membrane. In a few lines: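 Run as the rat cortical membrane A1 assay (50 mM Tris-HCl pH 7.4, 23 °C, 90 min) but with [3H]DPCPX as radioligand. Nonspecific binding was set with 10 µM unlabeled DPCPX. Binding was measured without and with 100 µM GTP, and IC50 came from nonlinear regression. GTP shift is the IC50 with GTP divided by the IC50 without GTP. Two experiments were run, each in duplicate.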

Assay [8] deals with T5, Adenosine receptor A2a. The assay is described as follows: Displacement of [3H]-MSX-2 from Adenosine A2A receptor of rat striatal membranes. The assay is classed as cell membranes, Membrane. In a few lines: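 Rat striatal membranes (protein ca. 70 µg/mL) were incubated with 1 nM [3H]MSX-2 in 50 mM Tris-HCl, pH 7.4, for 30 min at 23 °C. […] Filtration was on PEI-presoaked GF/B filters with scintillation counting. Seven to nine concentrations (DMSO stock) spanned 3 log units; three experiments, each in duplicate.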

Assay [9] deals with T6, Adenosine receptor A3 (Homo sapiens, UniProt P0DMS8).
T6 sequence (P0DMS8 whole entry): T4 sequence (whole entry)
The assay is described as follows: Displacement of [3H]PSB-11 from human adenosine A3 receptor expressed in CHO cells. It is filed as cell-based. In a few lines: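 Membranes came from CHO cells stably expressing human A3AR. They were incubated with 0.5 nM [3H]PSB-11 in 50 mM Tris-HCl, pH 7.4, for 45 min, and 100 µM R-PIA defined nonspecific binding. Bound radioactivity was collected on GF/B filters and scintillation-counted. Seven to nine test concentrations were used; run twice, each in duplicate.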

The target in assay [10] is T1, Adenosine receptor A1. The assay is described as follows: Displacement of [3H]CCPA from adenosine A1 receptor of rat cortical membranes. It is filed as cell membranes, Membrane. In a few lines: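 Rat brain cortical membranes at about 70 µg/mL protein, with 0.5 nM [3H]CCPA in 50 mM Tris-HCl pH 7.4, 23 °C for 90 min. Nonspecific binding was set with 10 µM 2-chloroadenosine. Bound ligand was collected by GF/B filtration and counted by scintillation. The test compound came from DMSO at 7–9 concentrations spanning 3 orders of magnitude. Three experiments were run, each in duplicate.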

Assay [11] addresses T6, Adenosine receptor A3. Briefly: Inhibition of forskolin-stimulated cAMP accumulation in chinese hamster ovary cell membranes expressing human adenosine A3 receptor. The assay is classed as functional, cell-based.
Assay [12] has as its target T1, Adenosine receptor A1. The assay is described as follows: Displacement of [3H]R-PIA from adenosine A1 receptor of rat cortical membranes. The assay is classed as cell membranes, Membrane.
For assay [13], the target named is T3, Adenosine receptor A2b. Briefly: Binding affinity towards human adenosine A2B receptor in VA13 fibroblasts as […] at 10 uM; Less than 10% inhibition. The assay is classed as functional.
Assay [14] deals with T1, Adenosine receptor A1. Briefly: Displacement of [3H]DPCPX from rat Adenosine A1 receptor of cortical membranes. The assay is classed as cell membranes, Membrane. In a few lines:
as §1

Assay [15] concerns the target T1, Adenosine receptor A1. Briefly: Displacement of [3H]CCPA from Adenosine A1 receptor of rat cortical membranes. The assay is classed as cell membranes, Membrane. In a few lines: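 A1 binding used rat cortical membranes (ca. 70 µg/mL protein) with 0.5 nM [3H]CCPA in 50 mM Tris-HCl, pH 7.4, for 90 min at 23 °C. 10 µM 2-chloroadenosine defined nonspecific binding. Separation was by GF/B filtration and scintillation counting. Inhibition curves had seven to nine concentrations across 3 orders of magnitude; three separate experiments, each in duplicate.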

Assay [16] deals with T3, Adenosine receptor A2b. Briefly: Displacement of [3H]PSB-298 from human adenosine A2B receptor expressed in HEK293 cells at 10 uM. The assay is classed as cell-based.

T5 sequence (P30543 whole entry): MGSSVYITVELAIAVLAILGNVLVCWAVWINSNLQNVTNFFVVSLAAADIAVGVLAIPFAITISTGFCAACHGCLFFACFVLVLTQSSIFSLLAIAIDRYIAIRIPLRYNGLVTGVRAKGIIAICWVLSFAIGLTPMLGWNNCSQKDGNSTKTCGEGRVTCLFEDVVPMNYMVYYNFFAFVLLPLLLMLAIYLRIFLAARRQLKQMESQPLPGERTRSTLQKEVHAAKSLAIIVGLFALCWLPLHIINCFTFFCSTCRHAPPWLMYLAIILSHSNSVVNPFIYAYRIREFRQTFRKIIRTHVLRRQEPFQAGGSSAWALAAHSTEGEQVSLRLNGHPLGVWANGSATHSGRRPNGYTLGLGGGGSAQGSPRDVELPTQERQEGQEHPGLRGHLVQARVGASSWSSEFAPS

As for `Cn1cnc2c(N)ncnc21`, the half-inhibitory concentration (IC50) on Adenosine receptor A1 [1] is 12.5 µM; on Adenosine receptor A1 [2] it was 14.7 µM. Moreover, in [3], the Ratio came out at 1.2.

As to `CC(=O)O[C@]1(C(C)=O)CC[C@H]2[C@@H]3C=C(Cl)C4=CC(=O)[C@@H]5C[C@@H]5[C@]4(C)[C@H]3CC[C@@]21C` [CYPROTERONE ACETATE], the figures for the IC50 on Adenosine receptor A1 [1] and at Adenosine receptor A1 [2] were 0.005 µM and 0.125 µM, respectively. In addition, the Ratio in [3] is 22.8.

Turning to `CSC[C@H]1O[C@@H](n2cnc3c(N)ncnc32)[C@H](O)[C@@H]1O` [METHYLTHIOADENOSINE], the IC50 at Adenosine receptor A1 [1] is 0.68 µM; on Adenosine receptor A1 [2], 15.1 µM; against Adenosine receptor A3 [11], 71 µM. In addition, the Ki was 13.9 µM at Adenosine receptor A2b [4]; 1.18 µM at Adenosine receptor A2a [6]; 0.21 µM at Adenosine receptor A1 [7]; 1.13 µM on Adenosine receptor A2a [8]; 0.68 µM on Adenosine receptor A3 [9]; 0.15 µM at Adenosine receptor A1 [10]. In addition, the inhibitory constant (Ki) at Adenosine receptor A1 [12] came to 0.24 µM; on Adenosine receptor A2b [13], 8.2 µM. For the same compound, in assay [5], the Efficacy turned out to be 46%. Besides, the Ratio in [3] amounted to 22.2.

For `CO/C(=C\c1ccc(O)cc1)C(=O)O[C@@H]1[C@H](OC(=O)/C=C/c2c[nH]cn2)[C@@H](CSC)O[C@H]1n1cnc2c(N)ncnc21`, the IC50 turned out to be 23 µM at Adenosine receptor A1 [1], 143 µM at Adenosine receptor A1 [2] and 6.7 µM on Adenosine receptor A3 [11]. For the same compound, the Ki at Adenosine receptor A1 [14] was 9.45 µM; on Adenosine receptor A2a [8] it was 17.1 µM; on Adenosine receptor A3 [9], 6.94 µM; on Adenosine receptor A1 [15], 3.26 µM; on Adenosine receptor A2b [16] it was more than 10 µM. In addition, in [5], the Efficacy turned out to be 56%. Further, the Ratio in [3] was 6.2.
